Series [1] relates to Hepatitis C virus. The series can be described thus: Antiviral activity against G envelope protein expressing HCV infected in HepG2 cells assessed as inhibition of viral invasion at 10 uM after 24 hrs by SEAP reporter gene assay. The series is classed as functional, Hepacivirus hominis. Conditions: HepG2, 24 h. In short, it runs like this:
(§1)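 HepG2 cells seeded at 9.0 × 10⁴ cells/mL in DMEM with 10% FBS were grown 24 h at 37 °C under 5% CO₂. Samples in DMSO were diluted in medium (final DMSO 1.0%) and added 1 h before inoculation. After a further 24 h, supernatant SEAP activity was read by fluorescence.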
On the technique in general: Reporter assays use an easily measured gene product as a stand-in for the process of interest.

The test system of series [2] is Hepatitis C virus. The series can be described thus: Antiviral activity against E1 and E2 envelope protein expressing HCV infected in HepG2 cells assessed as inhibition of viral invasion at 10 uM after 24 hrs by SEAP reporter gene assay. The series is classed as functional, Hepacivirus hominis. Conditions: HepG2, 24 h. The gist of the method:
as §1

Series [3] has as its system Hepatitis C virus. The series can be described thus: Antiviral activity against G envelope protein expressing HCV infected in HepG2 cells assessed as inhibition of viral invasion at 3 uM after 24 hrs by SEAP reporter gene assay. The series is classed as functional, Hepacivirus hominis. Conditions: HepG2, 24 h. The gist of the method:
as §1

The subject of series [4] is Hepatitis C virus. The series can be described thus: Antiviral activity against G envelope protein expressing HCV infected in HepG2 cells assessed as inhibition of viral invasion at 1 uM after 24 hrs by SEAP reporter gene assay. Conditions: HepG2, 24 h. The format is functional, Hepacivirus hominis. In short, it runs like this:
as §1

The test system of series [5] is Hepatitis C virus. The series can be described thus: Antiviral activity against E1 and E2 envelope protein expressing HCV infected in HepG2 cells assessed as inhibition of viral invasion at 3 uM after 24 hrs by SEAP reporter gene assay. The series is classed as functional, Hepacivirus hominis. The following applies: HepG2, 24 h. The gist of the method: as §1
For series [6], the system named is Hepatitis C virus. The series can be described thus: Antiviral activity against E1 and E2 envelope protein expressing HCV infected in HepG2 cells assessed as inhibition of viral invasion at 1 uM after 24 hrs by SEAP reporter gene assay. The following applies: HepG2, 24 h. The format is functional, Hepacivirus hominis. In short, it runs like this: as §1
Series [7] in a line: Growth inhibition of human HepG2 cells at 10 uM. The format is cell-based. Conditions: read-out: GI.

Each structure is given as a SMILES string.

As to `O=C(OC[C@H]1OC(O)[C@H](OC(=O)c2cc(O)c(O)c(O)c2)[C@@H](OC(=O)c2cc(O)c(O)c(O)c2)[C@@H]1OC(=O)c1cc(O)c(O)c(O)c1)c1cc(O)c(O)c(O)c1` (stereo not given in full), the inhibition at 10 µM came to 51.2% with Hepatitis C virus [1] and 43.7% in the series on Hepatitis C virus [2]. For the same molecule, the inhibition at 3 µM in the series on Hepatitis C virus [3] came to 40.7%; in the series on Hepatitis C virus [5], 20.8%. In addition, the inhibition at 1 µM in the series with Hepatitis C virus [4] was 16%; in the series on Hepatitis C virus [6], 9.1%.
Regarding `O=C(O[C@@H]1O[C@@H]2COC(=O)c3cc(O)c(O)c(O)c3-c3c(cc(O)c(O)c3O)C(=O)O[C@H]2[C@H](OC(=O)c2cc(O)c(O)c(O)c2)[C@H]1OC(=O)c1cc(O)c(O)c(O)c1)c1cc(O)c(O)c(O)c1` [EUGENIIN], the values for the inhibition at 10 µM with Hepatitis C virus [1] and with Hepatitis C virus [2] were 35.7% and 92.8%, respectively. In addition, the inhibition at 3 µM came to 21.2% in the series on Hepatitis C virus [3] and 51.3% in the series on Hepatitis C virus [5]. In addition, the figures for the inhibition at 1 µM in the series on Hepatitis C virus [4] and in the series with Hepatitis C virus [6] were 17.2% and 18.4%, respectively.
As for `O=C1OC[C@H]2OC(O)[C@@H]3OC(=O)c4cc(O)c(O)c(O)c4-c4c(cc(O)c(O)c4O)C(=O)O[C@H]3[C@@H]2OC(=O)c2cc(O)c(O)c(O)c2-c2c1cc(O)c(O)c2O` (stereo not given in full) [PEDUNCULAGIN], the inhibition at 10 µM in the series with Hepatitis C virus [1] is 30.9%; with Hepatitis C virus [2] it was 81.1%. For the same molecule, the inhibition at 3 µM with Hepatitis C virus [3] is 14.8%; with Hepatitis C virus [5] it was 58.8%. Also, the inhibition at 1 µM turned out to be 9.4% in the series with Hepatitis C virus [4] and 14.6% in the series on Hepatitis C virus [6].
On to `O=C(OC[C@H]1O[C@@H](OC(=O)c2cc(O)c(O)c(O)c2)[C@H](OC(=O)c2cc(O)c(O)c(O)c2)[C@@H](OC(=O)c2cc(O)c(O)c(O)c2)[C@@H]1OC(=O)c1cc(O)c(O)c(O)c1)c1cc(O)c(O)c(O)c1` [PENTAGALLOYL GLUCOSE], for which the results for the inhibition at 10 µM in the series on Hepatitis C virus [1] and with Hepatitis C virus [2] were 40.7% and 72.3%, respectively. For the same molecule, the inhibition at 3 µM in the series with Hepatitis C virus [3] is 22.8%; in the series on Hepatitis C virus [5], 28.9%. For the same molecule, the inhibition at 1 µM with Hepatitis C virus [4] was 5%; in the series with Hepatitis C virus [6] it was 4.2%.
`O=C(O[C@H]1[C@@H]2OC(=O)c3cc(O)c(O)c(O)c3-c3c(cc(O)c(O)c3O)C(=O)OC[C@H]2OC(O)[C@@H]1OC(=O)c1cc(O)c(O)c(O)c1)c1cc(O)c(O)c(O)c1` (stereo not given in full) [Tellimagrandin I]: in series [7], the inhibition at 10 µM was 15.6%.

Values taken from ChEMBL document CHEMBL1154968, “Tellimagrandin I, HCV invasion inhibitor from Rosae Rugosae Flos” (Bioorg Med Chem Lett, 2010).
